From ChEMBL document CHEMBL2169868, “Flavone-based novel antidiabetic and antidyslipidemic agents” (J Med Chem, 2012)
Active and inactive are the calls of the source. The calls are words filed in the database; no cut-off is given here.

Columns and labels:
Mus musculus [1] = assay: Antidiabetic activity in diabetic C57BL/KsJ db/db mouse model assessed as reduction in postprandial glucose level in hyperglycemia at 25 mg/kg, po measured 2 hrs post dose; assay type: functional; parameters: scale not given: the % may be the effect or the level left
Summary of the method: (§1)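 db/db mice (C57BL/KsJ, 12−18 weeks, 40−50 g; selected by glucose 200−350 mg/dL) dosed orally daily for 10 consecutive days at 1, 3, 10, 25 or 50 mg/kg; postprandial blood glucose profile recorded on day 6 with food access interrupted; mean % change versus vehicle in 5 animals per group; Student t test.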

Mus musculus [2] = assay: Antidyslipidemic activity in diabetic C57BL/KsJ db/db mouse model assessed as increase in plasma HDL-C/cholesterol ratio at 25 mg/kg, po qd for 10 days; assay type: functional
Summary of the method: (§2)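 db/db mice (blood glucose 200−350, TG 170−250, cholesterol 170−250, HDL-C 32−40 mg/dL) dosed orally at 25 mg/kg daily for 10 days; retro-orbital blood taken on day 11 for plasma TG, cholesterol and HDL-C (and HDL-C/CHOL ratio); mean % change versus vehicle control, 5 mice per group; Student t test.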

Rattus norvegicus [3] = assay: AUC in Sprague-Dawley rat at 2.5 mg/kg, iv by LC-MS/MS method; settings: in vivo
[4] = Oral bioavailability in Sprague-Dawley rat at 25 mg/kg by LC-MS/MS method; assay type: ADME, organism-based; settings: in vivo
Summary of the method: (§3)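 Male Sprague−Dawley rats given a single 25 mg/kg oral dose (aqueous 0.5% methyl cellulose suspension for one compound). Blood drawn from 0.08 to 48 h. LC-MS/MS, linear range 0.78−400 ng/mL.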

[5] = Plasma clearance in Sprague-Dawley rat at 25 mg/kg, po by LC-MS/MS method; assay type: ADME, organism-based; parameters: dose 25 mg/kg, route oral; summary of the method: as §3
Mus musculus [6] = assay: Antidiabetic activity in diabetic C57BL/KsJ db/db mouse model assessed as improvement in glucose tolerance in hyperglycemia at 100 mg/kg, po measured 2 hrs post dose; assay type: functional
Mus musculus [7] = assay: Antidiabetic activity in diabetic C57BL/KsJ db/db mouse model assessed as improvement in glucose tolerance in hyperglycemia at 25 mg/kg, po measured 2 hrs post dose; assay type: functional
[8] = Mean residence time in Sprague-Dawley rat at 2.5 mg/kg, iv by LC-MS/MS method; assay type: ADME, organism-based; parameters: dose 2.5 mg/kg, route intravenous; settings: in vivo
Summary of the method: (§4)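 Male Sprague−Dawley rats given a single 2.5 mg/kg iv dose; one formulation was DMF/PG/water (2:4:4), 0.2 μ filtered. Blood drawn from 0.08 to 48 h. Plasma assayed by LC-MS/MS with linear range 0.78−400 ng/mL.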

[9] = Tmax in Sprague-Dawley rat at 25 mg/kg, po by LC-MS/MS method; assay type: ADME, organism-based; parameters: dose 25 mg/kg, route oral; settings: in vivo; summary of the method: as §3
Mus musculus [10] = assay: Antidiabetic activity in diabetic C57BL/KsJ db/db mouse model assessed as reduction in postprandial glucose level in hyperglycemia at 3 mg/kg, po measured 2 hrs post dose; assay type: functional; parameters: scale not given: the % may be the effect or the level left; summary of the method: as §1
Mus musculus [11] = assay: Antihyperglycemic activity in diabetic C57BL/KsJ db/db mouse model assessed as improvement in glucose tolerance in hyperglycemia at 25 mg/kg, po qd for 10 days; assay type: functional
Summary of the method: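 Male/female C57BL/KsJ db/db mice, 12−18 weeks, 40−50 g, selected for glucose 200−350 mg/dL. Oral dosing daily for 10 days. OGTT on day 10 after an overnight fast: compound at −30 min, then 3 g/kg oral glucose at 0 min. Glucose read at 30, 60, 90 and 120 min. AUC taken versus vehicle, 5 mice per group.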

Rattus norvegicus [12] = assay: AUC in Sprague-Dawley rat at 25 mg/kg, po by LC-MS/MS method; settings: in vivo
Mus musculus [13] = assay: Antidiabetic activity in diabetic C57BL/KsJ db/db mouse model assessed as improvement in glucose tolerance in hyperglycemia at 10 mg/kg, po measured 2 hrs post dose; assay type: functional
Mus musculus [14] = assay: Antidiabetic activity in diabetic C57BL/KsJ db/db mouse model assessed as reduction in postprandial glucose level in hyperglycemia at 10 mg/kg, po measured 2 hrs post dose; assay type: functional; parameters: scale not given: the % may be the effect or the level left; summary of the method: as §1
Mus musculus [15] = assay: Antidiabetic activity in diabetic C57BL/KsJ db/db mouse model assessed as reduction in postprandial glucose level in hyperglycemia at 50 mg/kg, po measured 2 hrs post dose; parameters: scale not given: the % may be the effect or the level left
[16] = Mean residence time in Sprague-Dawley rat at 25 mg/kg, po by LC-MS/MS method; assay type: ADME, organism-based; parameters: dose 25 mg/kg, route oral; settings: in vivo; summary of the method: as §3
[17] = Volume of distribution in Sprague-Dawley rat at 2.5 mg/kg, iv by LC-MS/MS method; assay type: ADME, organism-based; parameters: dose 2.5 mg/kg, route intravenous; settings: in vivo; summary of the method: as §4
Mus musculus [18] = assay: Antidiabetic activity in diabetic C57BL/KsJ db/db mouse model assessed as improvement in glucose tolerance in hyperglycemia at 3 mg/kg, po measured 2 hrs post dose; assay type: functional
Mus musculus [19] = assay: Antidyslipidemic activity in diabetic C57BL/KsJ db/db mouse model assessed as reduction in plasma cholesterol level at 25 mg/kg, po qd for 10 days; assay type: functional; parameters: scale not given: the % may be the effect or the level left; summary of the method: as §2
[20] = Cmax in Sprague-Dawley rat at 25 mg/kg, po by LC-MS/MS method; assay type: ADME, organism-based; parameters: dose 25 mg/kg, route oral; settings: in vivo; summary of the method: as §3
Mus musculus [21] = assay: Antidyslipidemic activity in diabetic C57BL/KsJ db/db mouse model assessed as increase in plasma HDL-cholesterol level at 25 mg/kg, po qd for 10 days; assay type: functional; summary of the method: as §2
Mus musculus [22] = assay: Antidiabetic activity in diabetic C57BL/KsJ db/db mouse model assessed as improvement in glucose tolerance in hyperglycemia at 1 mg/kg, po measured 2 hrs post dose; assay type: functional
[23] = Cmax in Sprague-Dawley rat at 2.5 mg/kg, iv by LC-MS/MS method; assay type: ADME, organism-based; parameters: dose 2.5 mg/kg, route intravenous; settings: in vivo; summary of the method: as §4
Mus musculus [24] = assay: Reduction in body weight in diabetic C57BL/KsJ db/db mouse model in hyperglycemia at 25 mg/kg, po qd for 10 days relative to untreated control; assay type: functional
Summary of the method: (§5)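 db/db mice (C57BL/KsJ, 12−18 weeks, 40−50 g, glucose 200−350 mg/dL), housed at 23 ± 2.0 °C on a 12 h light cycle. Oral dosing daily for 10 days. Blood glucose checked each morning through day 9. Body weight recorded daily from day 1 to day 10. Mean % change versus vehicle, 5 mice per group; Student t test.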

Rattus norvegicus [25] = assay: Volume of distribution in Sprague-Dawley rat at 25 mg/kg, po by LC-MS/MS method; assay type: ADME, organism-based; parameters: dose 25 mg/kg, route oral; settings: in vivo; summary of the method: as §3
Mus musculus [26] = assay: Antidiabetic activity in diabetic C57BL/KsJ db/db mouse model assessed as reduction in postprandial glucose level in hyperglycemia at 1 mg/kg, po measured 2 hrs post dose; assay type: functional; parameters: scale not given: the % may be the effect or the level left; summary of the method: as §1
Mus musculus [27] = assay: Antihyperglycemic activity in diabetic C57BL/KsJ db/db mouse model assessed as reduction in hyperglycemia at 25 mg/kg, po qd for 10 days; assay type: functional; parameters: scale not given: the % may be the effect or the level left; summary of the method: as §5
Mus musculus [28] = assay: Antihyperglycemic activity in diabetic C57BL/KsJ db/db mouse model assessed as reduction in plasma insulin level in hyperglycemia at 25 mg/kg, po qd for 10 days; assay type: functional; parameters: scale not given: the % may be the effect or the level left
Summary of the method: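 db/db mice dosed orally every day for 10 days. On day 11, retro-orbital blood was drawn and plasma insulin measured. Mean % change versus vehicle-treated control, 5 mice per group; Student t test.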

[29] = Plasma clearance in Sprague-Dawley rat at 2.5 mg/kg, iv by LC-MS/MS method; assay type: ADME, organism-based; parameters: dose 2.5 mg/kg, route intravenous; summary of the method: as §4
[30] = Elimination half life in Sprague-Dawley rat at 2.5 mg/kg, iv by LC-MS/MS method; assay type: ADME, organism-based; parameters: dose 2.5 mg/kg, route intravenous; settings: in vivo, read-out: beta t1/2 (converted); summary of the method: as §4
Mus musculus [31] = assay: Antidyslipidemic activity in diabetic C57BL/KsJ db/db mouse model assessed as reduction in plasma triglyceride level at 25 mg/kg, po qd for 10 days; assay type: functional; parameters: scale not given: the % may be the effect or the level left; summary of the method: as §2
[32] = Elimination half life in Sprague-Dawley rat at 25 mg/kg, po by LC-MS/MS method; assay type: ADME, organism-based; parameters: dose 25 mg/kg, route oral; settings: in vivo, read-out: beta t1/2 (converted); summary of the method: as §3

AUC (Rattus norvegicus [3]): 756 ng·h/mL
bioavailability [4]: 0.52%
CL/F [5]: 54.5 mL/min/kg
MRT [8]: 4.9 h
Tmax [9]: 0.33 h
AUC (Rattus norvegicus [12]): 39.5 ng·h/mL
MRT [16]: 5.96 h
Vd [17]: 16.2 L/kg
Cmax [20]: 21.2 ng/mL
Cmax [23]: 1810 ng/mL
Vd (Rattus norvegicus [25]): 16.18 L/kg
clearance [29]: 55 mL/min/kg
half-life [30]: 4.83 h
half-life [32]: 3.39 h
Compound: CC(C)NC[C@H](O)COc1ccc2c(=O)cc(-c3cc(O)cc(O)c3)oc2c1
Activity (Mus musculus [1]): 31.6%
Percent increase in HDL-C/cholesterol ratio vs vehicle (Mus musculus [2]): 68.7
Activity (Mus musculus [6]): 49.2%
Activity (Mus musculus [7]): 41.1%
Activity (Mus musculus [10]): 27.1%
Activity (Mus musculus [11]): 29.7%
Activity (Mus musculus [13]): 30.7%
Activity (Mus musculus [14]): 31.2%
Activity (Mus musculus [15]): 35.4%
Activity (Mus musculus [18]): 19.7%
Activity (Mus musculus [19]): 27%
Activity (Mus musculus [21]): 23.1%
Activity (Mus musculus [22]): 12%
Activity (Mus musculus [24]): inactive
Activity (Mus musculus [26]): 12.1%
Activity (Mus musculus [27]): 45.6%
Activity (Mus musculus [28]): 39.2%
Activity (Mus musculus [31]): 21%
